# From ChEMBL document CHEMBL4715736, “Identification of anticancer agents based on the thieno[2,3-b]pyridine and 1H-pyrazole molecular scaffolds” (2016)
# Test system: OVCAR-4
# Experiment: Growth inhibition of human OVCAR-4 cells assessed as cell growth at 10 uM incubated for 48 hrs by sulforhodamine B assay relative to control
# Format: functional
# Conditions: read-out: Activity
# In short: (§1)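 Run by the NCI Developmental Therapeutics Program as part of its 60-line human tumour panel. Each compound tested at a single 10 µM dose. Growth expressed as % relative to untreated control cells (100%).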
row,SMILES,growth at 10 µM
1,CCc1ccccc1NC(=O)c1sc2nc3c(cc2c1N)C(=O)CCC3,41%

# Test system: SW-620
# Experiment: Growth inhibition of human SW-620 cells assessed as cell growth at 10 uM incubated for 48 hrs by sulforhodamine B assay relative to control
# Format: functional
# Conditions: read-out: Activity
# In short: as §1
row,SMILES,growth at 10 µM
1,CCc1ccccc1NC(=O)c1sc2nc3c(cc2c1N)C(=O)CCC3,24%

# Test system: MCF7
# Experiment: Growth inhibition of human MCF7 cells assessed as cell growth at 10 uM incubated for 48 hrs by sulforhodamine B assay relative to control
# Format: functional
# Conditions: read-out: Activity
# In short: (§2)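 Submitted to the NCI Developmental Therapeutics Program for the NCI60 human tumour cell line panel. First screen at a single 10 µM concentration. Read-out is growth relative to untreated control cells set at 100%.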
row,SMILES,growth at 10 µM
1,CCc1ccccc1NC(=O)c1sc2nc3c(cc2c1N)C(=O)CCC3,8.32%

# Test system: CAKI-1
# Experiment: Growth inhibition of human CAKI-1 cells assessed as cell growth at 10 uM incubated for 48 hrs by sulforhodamine B assay relative to control
# Format: functional
# Conditions: read-out: Activity
# In short: (§3)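 NCI Developmental Therapeutics Program NCI60 panel. Compounds that were active in the 10 µM one-dose screen went on to dose–response testing. Growth at each concentration is expressed relative to untreated control (100%). GI50 (concentration giving 50% of maximal inhibition of proliferation) and TGI (concentration giving total growth inhibition) were derived from the curves.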
row,SMILES,growth at 10 µM
1,CCc1ccccc1NC(=O)c1sc2nc3c(cc2c1N)C(=O)CCC3,29.9%

# Test system: SNB-19
# Experiment: Growth inhibition of human SNB-19 cells assessed as cell growth at 10 uM incubated for 48 hrs by sulforhodamine B assay relative to control
# Format: functional
# Conditions: read-out: Activity
# In short: as §1
row,SMILES,growth at 10 µM
1,CCc1ccccc1NC(=O)c1sc2nc3c(cc2c1N)C(=O)CCC3,35%

# Test system: SNB-19
# Experiment: Growth inhibition of human SNB-19 cells assessed as cell growth at 100 uM incubated for 48 hrs by sulforhodamine B assay relative to control
# Format: functional
# Conditions: read-out: Activity
row,SMILES,growth at 100 µM
1,CCc1ccccc1NC(=O)c1sc2nc3c(cc2c1N)C(=O)CCC3,11%

# Test system: SF-295
# Experiment: Growth inhibition of human SF-295 cells assessed as cell growth at 0.01 uM incubated for 48 hrs by sulforhodamine B assay relative to control
# Format: functional
# Conditions: read-out: Activity
row,SMILES,growth at 0.01 µM
1,CCc1ccccc1NC(=O)c1sc2nc3c(cc2c1N)C(=O)CCC3,86%

# Test system: SK-OV-3
# Experiment: Growth inhibition of human SK-OV-3 cells assessed as cell growth at 10 uM incubated for 48 hrs by sulforhodamine B assay relative to control
# Format: functional
# Conditions: read-out: Activity
# In short: as §1
row,SMILES,growth at 10 µM
1,CCc1ccccc1NC(=O)c1sc2nc3c(cc2c1N)C(=O)CCC3,30%

# Test system: COLO 205
# Experiment: Growth inhibition of human COLO 205 cells assessed as cell growth at 10 uM incubated for 48 hrs by sulforhodamine B assay relative to control
# Format: functional
# Conditions: read-out: Activity
# In short: as §3
row,SMILES,growth at 10 µM
1,CCc1ccccc1NC(=O)c1sc2nc3c(cc2c1N)C(=O)CCC3,-68%

# Test system: 786-0
# Experiment: Growth inhibition of human 786-0 cells assessed as cell growth at 10 uM incubated for 48 hrs by sulforhodamine B assay relative to control
# Format: functional
# Conditions: read-out: Activity
# In short: as §3
row,SMILES,growth at 10 µM
1,CCc1ccccc1NC(=O)c1sc2nc3c(cc2c1N)C(=O)CCC3,35.1%

# Test system: RPMI-8226
# Experiment: Growth inhibition of human RPMI-8226 cells assessed as cell growth at 10 uM incubated for 48 hrs by sulforhodamine B assay relative to control
# Format: functional
# Conditions: read-out: Activity
# In short: as §1
row,SMILES,growth at 10 µM
1,CCc1ccccc1NC(=O)c1sc2nc3c(cc2c1N)C(=O)CCC3,-1%

# Test system: SK-MEL-2
# Experiment: Growth inhibition of human SK-MEL-2 cells assessed as cell growth at 10 uM incubated for 48 hrs by sulforhodamine B assay relative to control
# Format: functional
# Conditions: read-out: Activity
# In short: as §1
row,SMILES,growth at 10 µM
1,CCc1ccccc1NC(=O)c1sc2nc3c(cc2c1N)C(=O)CCC3,19.9%

# Test system: KM12
# Experiment: Growth inhibition of human KM12 cells assessed as cell growth at 1 uM incubated for 48 hrs by sulforhodamine B assay relative to control
# Format: functional
# Conditions: read-out: Activity
row,SMILES,growth at 1 µM
1,CCc1ccccc1NC(=O)c1sc2nc3c(cc2c1N)C(=O)CCC3,21%

# Test system: HT-29
# Experiment: Growth inhibition of human HT-29 cells assessed as cell growth at 10 uM incubated for 48 hrs by sulforhodamine B assay relative to control
# Format: functional
# Conditions: read-out: Activity
# In short: as §2
row,SMILES,growth at 10 µM
1,CCc1ccccc1NC(=O)c1sc2nc3c(cc2c1N)C(=O)CCC3,6%

# Test system: SR
# Experiment: Growth inhibition of human SR cells assessed as cell growth at 10 uM incubated for 48 hrs by sulforhodamine B assay relative to control
# Format: functional
# Conditions: read-out: Activity
# In short: as §1
row,SMILES,growth at 10 µM
1,CCc1ccccc1NC(=O)c1sc2nc3c(cc2c1N)C(=O)CCC3,9.38%

# Test system: LOX IMVI
# Experiment: Growth inhibition of human LOX IMVI cells assessed as cell growth at 10 uM incubated for 48 hrs by sulforhodamine B assay relative to control
# Format: functional
# Conditions: read-out: Activity
# In short: as §2
row,SMILES,growth at 10 µM
1,CCc1ccccc1NC(=O)c1sc2nc3c(cc2c1N)C(=O)CCC3,42.6%

# Test system: MDA-MB-231
# Experiment: Growth inhibition of human MDA-MB-231 cells assessed as cell growth at 10 uM incubated for 48 hrs by sulforhodamine B assay relative to control
# Format: functional
# Conditions: read-out: Activity
# In short: as §2
row,SMILES,growth at 10 µM
1,CCc1ccccc1NC(=O)c1sc2nc3c(cc2c1N)C(=O)CCC3,36%

# Test system: T47D
# Experiment: Growth inhibition of human T47D cells assessed as cell growth at 10 uM incubated for 48 hrs by sulforhodamine B assay relative to control
# Format: functional
# Conditions: read-out: Activity
# In short: as §1
row,SMILES,growth at 10 µM
1,CCc1ccccc1NC(=O)c1sc2nc3c(cc2c1N)C(=O)CCC3,22%

# Test system: HCC 2998
# Experiment: Growth inhibition of human HCC 2998 cells assessed as cell growth at 10 uM incubated for 48 hrs by sulforhodamine B assay relative to control
# Format: functional
# Conditions: read-out: Activity
# In short: as §3
row,SMILES,growth at 10 µM
1,CCc1ccccc1NC(=O)c1sc2nc3c(cc2c1N)C(=O)CCC3,20%

# Test system: BT-549
# Experiment: Growth inhibition of human BT-549 cells assessed as cell growth at 10 uM incubated for 48 hrs by sulforhodamine B assay relative to control
# Format: functional
# Conditions: read-out: Activity
# In short: (§4)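 NCI Developmental Therapeutics Program NCI60 human tumour cell line panel, one-dose primary screen with every compound at 10 µM. Growth is expressed as % of untreated control cells (100%).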
row,SMILES,growth at 10 µM
1,CCc1ccccc1NC(=O)c1sc2nc3c(cc2c1N)C(=O)CCC3,48%

# Test system: HCT-15
# Experiment: Growth inhibition of human HCT-15 cells incubated for 48 hrs by sulforhodamine B assay
# Format: functional
# Conditions: not given
# In short: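 NCI60 panel at the NCI Developmental Therapeutics Program. Only compounds active in the 10 µM screen went to dose-response testing. GI50, the concentration giving 50% of maximal inhibition of proliferation, and TGI, the concentration giving total growth inhibition, were derived from the dose-response curves.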
SMILES,GI50,LC50,TGI
CCc1ccccc1NC(=O)c1sc2nc3c(cc2c1N)C(=O)CCC3,0.349 µM,> 100 µM,> 100 µM

# Test system: NCI-H522
# Experiment: Growth inhibition of human NCI-H522 cells assessed as cell growth at 10 uM incubated for 48 hrs by sulforhodamine B assay relative to control
# Format: functional
# Conditions: read-out: Activity
# In short: as §2
row,SMILES,growth at 10 µM
1,CCc1ccccc1NC(=O)c1sc2nc3c(cc2c1N)C(=O)CCC3,-11.6%

# Test system: K562
# Experiment: Growth inhibition of human K562 cells assessed as cell growth at 10 uM incubated for 48 hrs by sulforhodamine B assay relative to control
# Format: functional
# Conditions: read-out: Activity
# In short: as §2
row,SMILES,growth at 10 µM
1,CCc1ccccc1NC(=O)c1sc2nc3c(cc2c1N)C(=O)CCC3,11%

# Test system: SF-539
# Experiment: Growth inhibition of human SF-539 cells incubated for 48 hrs by sulforhodamine B assay
# Format: functional
# Conditions: not given
# In short: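 NCI DTP 60-line human tumour panel. Dose-response curves were run only for ligands active in the initial 10 µM screen. GI50 (concentration giving 50% of maximal inhibition of proliferation) and TGI (concentration giving total growth inhibition) were derived from these curves.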
SMILES,GI50,TGI
CCc1ccccc1NC(=O)c1sc2nc3c(cc2c1N)C(=O)CCC3,0.335 µM,2.69 µM

# Same assay, conditions: read-out: LC50 (the source's name)
row,SMILES,CC50
1,CCc1ccccc1NC(=O)c1sc2nc3c(cc2c1N)C(=O)CCC3,> 100 µM

# Test system: MOLT-4
# Experiment: Growth inhibition of human MOLT-4 cells assessed as cell growth at 0.01 uM incubated for 48 hrs by sulforhodamine B assay relative to control
# Format: functional
# Conditions: read-out: Activity
row,SMILES,growth at 0.01 µM
1,CCc1ccccc1NC(=O)c1sc2nc3c(cc2c1N)C(=O)CCC3,102%

# Test system: ACHN
# Experiment: Growth inhibition of human ACHN cells assessed as cell growth at 10 uM incubated for 48 hrs by sulforhodamine B assay relative to control
# Format: functional
# Conditions: read-out: Activity
# In short: as §4
row,SMILES,growth at 10 µM
1,CCc1ccccc1NC(=O)c1sc2nc3c(cc2c1N)C(=O)CCC3,38%

# Test system: DU-145
# Experiment: Growth inhibition of human DU-145 cells assessed as cell growth at 10 uM incubated for 48 hrs by sulforhodamine B assay relative to control
# Format: functional
# Conditions: read-out: Activity
# In short: as §3
row,SMILES,growth at 10 µM
1,CCc1ccccc1NC(=O)c1sc2nc3c(cc2c1N)C(=O)CCC3,2.55%

# Test system: SF-268
# Experiment: Growth inhibition of human SF-268 cells assessed as cell growth at 10 uM incubated for 48 hrs by sulforhodamine B assay relative to control
# Format: functional
# Conditions: read-out: Activity
# In short: as §1
row,SMILES,growth at 10 µM
1,CCc1ccccc1NC(=O)c1sc2nc3c(cc2c1N)C(=O)CCC3,40.4%

# Test system: OVCAR-8
# Experiment: Growth inhibition of human OVCAR-8 cells assessed as cell growth at 10 uM incubated for 48 hrs by sulforhodamine B assay relative to control
# Format: functional
# Conditions: read-out: Activity
# In short: as §1
row,SMILES,growth at 10 µM
1,CCc1ccccc1NC(=O)c1sc2nc3c(cc2c1N)C(=O)CCC3,24.3%

# Test system: CAKI-1
# Experiment: Growth inhibition of human CAKI-1 cells assessed as cell growth at 100 uM incubated for 48 hrs by sulforhodamine B assay relative to control
# Format: functional
# Conditions: read-out: Activity
# In short: as §3
row,SMILES,growth at 100 µM
1,CCc1ccccc1NC(=O)c1sc2nc3c(cc2c1N)C(=O)CCC3,35%

# Test system: TK-10
# Experiment: Growth inhibition of human TK-10 cells assessed as cell growth at 10 uM incubated for 48 hrs by sulforhodamine B assay relative to control
# Format: functional
# Conditions: read-out: Activity
# In short: as §1
row,SMILES,growth at 10 µM
1,CCc1ccccc1NC(=O)c1sc2nc3c(cc2c1N)C(=O)CCC3,54.7%

# Test system: LOX IMVI
# Experiment: Growth inhibition of human LOX IMVI cells assessed as cell growth at 0.1 uM incubated for 48 hrs by sulforhodamine B assay relative to control
# Format: functional
# Conditions: read-out: Activity
row,SMILES,growth at 0.1 µM
1,CCc1ccccc1NC(=O)c1sc2nc3c(cc2c1N)C(=O)CCC3,95%
